Data reported in PubChem BioAssay.
Active and inactive are the calls of the source.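 How the source made its calls, unless noted: active means compounds giving at least 50% inhibition in the cell-based MKP-3 phosphatase rescue imaging test; inactive means the rest.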

Assays:
[1] = inhibitors of TNFa-induced NFkB p65 translocation, primary screen, imaging, HUVEC, MLSMR starter and 10KST1 sets (AID 438;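 active means inhibition above 20% together with a positive visual image hit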;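 further: compound added about 3h40 before a 20 min TNFalpha stimulation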;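 on inhibition: signal is the nuclear over cytoplasmic p65 intensity ratio per well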); settings: HUVEC TNFa-induced p65 nuclear translocation; cell count: measured here: nuclei count (cytotoxicity indicator), at 2.08 µM; inhibition: at 2 µM, stronger effect = higher value, 0% TNFa-plus-vehicle, 100% no-TNFa wells
[2] = inhibitors of E-selectin induction by TNFa, primary screen, imaging, HUVEC, immunofluorescence, MLSMR starter and 10KST1 sets (AID 487;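 active means visually confirmed hit in the image check and inhibition above 20%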;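 on inhibition: signal is fraction of cell area covered by stained E-selectin grains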;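 on nuclei count: 100% = median nuclei count of all wells on the same plate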); settings: HUVEC TNFalpha-induced E-selectin immunofluorescence imaging, at 2 µM; inhibition: stronger effect = higher value; nuclei count: measured here: cell number, toxicity
[3] = DUSP6 inhibitors restoring Erk phosphorylation by chemical complementation, primary imaging in DUSP6-transfected HeLa (AID 609); settings: HeLa MKP-3 transfected, phospho-Erk imaging KS statistic, at 10 µM, cells stimulated with TPA for 15 min;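 on inhibition: phospho-Erk level distribution per well compared with pooled transfected vehicle control wells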
[4] = target: Dual specificity protein phosphatase 6 (Homo sapiens) (UniProt Q16828); assay: as above; settings: HeLa MKP-3 transfected, phospho-Erk imaging KS statistic; at 10 µM; stronger effect = higher value; cells stimulated with TPA for 15 min
Sequence of Dual specificity protein phosphatase 6 (Homo sapiens) (Q16828 whole entry, looked up): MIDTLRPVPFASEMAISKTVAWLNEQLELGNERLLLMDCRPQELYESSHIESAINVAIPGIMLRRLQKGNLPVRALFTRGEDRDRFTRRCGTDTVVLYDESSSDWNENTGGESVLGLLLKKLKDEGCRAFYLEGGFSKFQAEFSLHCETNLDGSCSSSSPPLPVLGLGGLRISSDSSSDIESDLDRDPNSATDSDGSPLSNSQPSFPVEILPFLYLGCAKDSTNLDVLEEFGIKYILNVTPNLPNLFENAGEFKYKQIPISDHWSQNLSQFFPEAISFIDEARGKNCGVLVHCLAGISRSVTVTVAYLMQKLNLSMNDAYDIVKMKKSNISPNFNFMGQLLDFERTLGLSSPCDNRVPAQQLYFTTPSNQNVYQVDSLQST

[5] = target: Voltage-gated potassium channel subunit beta-2 (Rattus norvegicus) (UniProt P62483); assay: KvBeta enzyme negative modulators, primary screen, biochemical, NADPH fluorescence (AID 622;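 active means fluorescence slope higher than the sample average by over 3 SD, cut at about -0.22 in these data, passing the limit was not always enough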;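 further: slope of raw intensity against log time taken from 70 to 1610 s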); settings: recombinant KvBeta, 4-cyanobenzaldehyde reduction, at 10 µM, stronger effect = higher value
Sequence of Voltage-gated potassium channel subunit beta-2 (Rattus norvegicus) (P62483 whole entry, looked up): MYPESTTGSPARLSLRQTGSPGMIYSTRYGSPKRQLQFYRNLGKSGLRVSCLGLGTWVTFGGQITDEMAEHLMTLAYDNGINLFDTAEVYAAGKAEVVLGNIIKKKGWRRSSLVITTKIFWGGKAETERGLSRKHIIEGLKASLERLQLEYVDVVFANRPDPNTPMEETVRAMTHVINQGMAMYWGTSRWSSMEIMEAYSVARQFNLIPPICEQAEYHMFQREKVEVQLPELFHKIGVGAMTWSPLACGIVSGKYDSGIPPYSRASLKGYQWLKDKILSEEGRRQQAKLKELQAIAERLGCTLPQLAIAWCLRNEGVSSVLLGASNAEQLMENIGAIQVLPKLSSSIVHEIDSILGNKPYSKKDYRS

[6] = target: Voltage-gated potassium channel subunit beta-2 (Rattus norvegicus) (UniProt P62483); assay: KvBeta positive modulators, primary screen, biochemical, NADPH fluorescence (AID 623;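 active means NADPH fluorescence slope more negative than the mean of all samples by about 3 SD, 99.7% confidence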;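 further: fluorescence intensity change per second fitted from 20 to 320 s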); settings: Recombinant KvBeta, NADPH fluorescence decrease slope, 10 min; at 10 µM; stronger effect = lower value
[7] = target: Alpha-2C adrenergic receptor (Homo sapiens) (UniProt P18825); assay: modulators of alpha2C/GIRK thallium flux, primary screen, cell-based, HEK293 alpha2C/GIRK1/2 (AID 624;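 active means fluorescence slope after compound addition differing from the mean of all screened samples at 99.7% confidence, in either direction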;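 further: slope of fluorescence ratio to pre-addition baseline per second over 15 to 24 s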); settings: thallium flux BTC fluorescence, at 10 µM, actives lie on both sides
Sequence of Alpha-2C adrenergic receptor (Homo sapiens) (P18825 whole entry, looked up): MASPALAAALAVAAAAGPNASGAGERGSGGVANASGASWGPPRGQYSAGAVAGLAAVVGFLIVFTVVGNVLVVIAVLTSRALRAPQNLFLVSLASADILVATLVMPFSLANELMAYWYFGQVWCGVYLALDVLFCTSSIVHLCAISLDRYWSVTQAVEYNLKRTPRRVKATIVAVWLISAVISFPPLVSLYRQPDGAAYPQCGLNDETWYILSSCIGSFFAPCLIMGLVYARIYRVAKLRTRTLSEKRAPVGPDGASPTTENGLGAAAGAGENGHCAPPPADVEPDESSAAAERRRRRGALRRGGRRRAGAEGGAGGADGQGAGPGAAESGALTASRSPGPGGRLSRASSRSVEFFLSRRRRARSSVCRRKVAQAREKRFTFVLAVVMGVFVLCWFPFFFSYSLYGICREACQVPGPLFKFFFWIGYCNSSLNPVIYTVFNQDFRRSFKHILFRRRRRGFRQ

[8] = inhibitors of larval lipid processing in zebrafish, primary screen, whole organism, PED6 fluorescence, gall bladder and intestine (AID 686;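 active means a full or partial loss of lipid-probe fluorescence in the fish gall bladder, intestine or both, judged by eye; inactive means no fluorescence loss, or compound toxic to the fish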;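 further: larvae 5 to 7 days old with five fish per well; signal comes from phospholipase A2 cleavage of quenched PED6 carried via bile; overnight exposure to compound and PED6 before scoring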); settings: Zebrafish larvae PED6 lipid processing, fluorescence scoring; screened at 20 µM (by protocol)
How it was run: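 System: live zebrafish larvae aged 5-7 days, whole organism; measure: graded gall bladder and intestinal fluorescence inhibition per well; incubation: overnight exposure; reagent: ingested quenched lipid PED6 at 100 nM; signal: By-eye fluorescence microscopy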

[9] = inhibitors of Chlamydomonas gravitaxis, primary screen, whole organism, Chlamydomonas reinhardtii, WT vs cilia-less mutant, absorbance, 96-well (AID 463189;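 active means inhibition at or above 50% relative to wild type and mutant plate controls; inactive means inhibition below 50%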;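 further: 0% = wild type cc124 cells in DMSO and 100% = ciliumless bld1 mutant cells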); settings: OD600 absorbance, 2 days, at 10 µM, stronger effect = higher value
[10] = measured here: cell density z-score
[11] = measured here: nuclear c-Myc green intensity z-score
[12] = measured here: nuclear pErk red intensity z-score, stronger effect = higher value

Row | Compound | cell count [1] | inhibition [1] | inhibition [2] | nuclei count [2] [%] | z-score [3, 10] | z-score [3, 11] | z-score [3, 12] | inhibition [4] | fluorescence slope [5] | NADPH fluorescence slope [6] | slope [7] | outcome [8] | inhibition [9]
1 | COc1ccc(S(=O)(=O)N2CCC(N3CCCCC3)CC2)cc1 | 454 | -22.7% (inactive) | -217% (inactive) | 148 | 0.445 | -1.43 | -2.35 | 29.3% (inactive) | -0.314 (inactive) | -2e-05 (inactive) | 0.00443 (inactive) | inactive | 68% (active)
2 | COc1ccc(/C(O)=C2/C(=O)C(=O)N(c3ncccn3)C2c2ccc(OC)c(OC)c2)cc1 (configuration not stated) | 584 | -2.6% (inactive) | -34.9% (inactive) | 176 | -1.58 | 0.795 | 2.34 | 0.671% (inactive) | -0.352 (inactive) | -4.6e-05 (inactive) | 0.0049 (inactive) | inactive | 3.9% (inactive)
3 | c1coc(-c2nc3nc4ccccc4nc3n2-c2ccc3c(c2)OCCO3)c1 | 365 | -1.4% (inactive) | -29.5% (inactive) | 152 | 0.934 | 0.669 | -1.25 | 11.4% (inactive) | -0.363 (inactive) | -0.000166 (inactive) | 0.00503 (inactive) | inactive | 12.2% (inactive)
4 | CCCOc1cccc(C2C(C(=O)c3ccc(C)o3)=C(O)C(=O)N2CCCN(C)C)c1 (configuration not stated) | 432 | 3.5% (inactive) | 48.5% (inactive) | 77.5 | -0.596 | -1.82 | 0.0129 | -11.9% (inactive) | -0.45 (inactive) | -9.1e-06 (inactive) | 0.00522 (inactive) | inactive | -2.38% (inactive)
5 | Nc1nonc1-c1noc(N2CCOCC2)n1 | 306 | -10.9% (inactive) | -42.1% (inactive) | 106 | 0.592 | 0.125 | 0.227 | -12.3% (inactive) | -0.281 (inactive) | 1e-05 (inactive) | 0.00528 (inactive) | inactive | 17.1% (inactive)
6 | CC1CCc2cc(F)cc3c(O)c(C(=O)NCc4ccco4)c(=O)n1c23 (configuration not stated) | 531 | -4.5% (inactive) | -39.2% (inactive) | 138 | -0.138 | 1.87 | -4.17 | 5.26% (inactive) | -0.329 (inactive) | 4e-05 (inactive) | 0.00603 (inactive) | inactive | 6.44% (inactive)
7 | Oc1c(C=Nc2cccnc2)sc2ccccc12 | 623 | -14.4% (inactive) | -17% (inactive) | 170 | 0.476 | 0.705 | 1.13 | -20.4% (inactive) | -0.405 (inactive) | -6e-05 (inactive) | 0.0055 (inactive) | inactive | -14.9% (inactive)
8 | O=S1CCCSC1c1cccnc1 (configuration not stated) | 524 | -10.3% (inactive) | -190% (inactive) | 144 | 1.86 | -0.668 | -1.2 | 13.9% (inactive) | -0.507 (inactive) | -1.9e-05 (inactive) | 0.00681 (inactive) | inactive | 2.49% (inactive)
9 | CCOC(=O)c1[nH]c2cc3c(cc2c1NC(=O)CN1CCC(C)CC1)OCO3 | 554 | -1.1% (inactive) | -6.5% (inactive) | 155 | -0.767 | 1.52 | -0.0577 | 1.6e-07% (inactive) | -0.27 (inactive) | 6.7e-06 (inactive) | 0.00467 (inactive) | inactive | -6.78% (inactive)
10 | CCCCCCSC1=C(C#N)C(c2ccccc2)CC(=O)N1 (configuration not stated) | 469 | 0.6% (inactive) | -6.9% (inactive) | 74.3 | 0.751 | 0.0915 | -1.53 | 18.9% (inactive) | -0.513 (inactive) | -6.1e-05 (inactive) | 0.00499 (inactive) | inactive | 24.3% (inactive)
11 | c1ccc(OCc2nn3c(-c4ccco4)nnc3s2)cc1 | 654 | 3.2% (inactive) | -139% (inactive) | 156 | 2.72 | -1.05 | -0.302 | 11.9% (inactive) | -0.417 (inactive) | -0.000108 (inactive) | 0.00597 (inactive) | inactive | 7.84% (inactive)
12 | Cc1nccn1-c1cc(C(C)C)c(C#N)c2nc3ccccc3n12 | 468 | -22.6% (inactive) | -68.2% (inactive) | 140 | 1.43 | -0.347 | -0.664 | 8.31% (inactive) | -0.524 (inactive) | -2.8e-05 (inactive) | 0.0063 (inactive) | inactive | 23% (inactive)
13 | CCCOc1ccc(/C(O)=C2/C(=O)C(=O)N(CCN(C)C)C2c2ccc(OC)c(OC)c2)cc1 (configuration not stated) | 461 | -7.3% (inactive) | -136% (inactive) | 167 | -0.67 | 0.995 | 0.868 | 6.04% (inactive) | -0.411 (inactive) | -6.1e-05 (inactive) | 0.00495 (inactive) | inactive | 8% (inactive)
14 | Cc1cc(=O)oc(C)c1C(=O)NCCN1CCOCC1 | 476 | -0.5% (inactive) | -10.6% (inactive) | 92.4 | -0.82 | 0.575 | 1.34 | -1.75% (inactive) | -0.491 (inactive) | -1.8e-05 (inactive) | 0.00592 (inactive) | inactive | 21.9% (inactive)
